Where a chain is given by its changes, count along the chain named. pEC50: −log10 of the molar value.
Tests used:
Type in all cases: biochemical, C. elegans
[1] = target: T1, ACOX-1.1 (Caenorhabditis elegans, UniProt O62140); assay: Enzyme-coupled kinetic assay, wild-type ACOX-1.1 as purified
T1 sequence (O62140 1-674): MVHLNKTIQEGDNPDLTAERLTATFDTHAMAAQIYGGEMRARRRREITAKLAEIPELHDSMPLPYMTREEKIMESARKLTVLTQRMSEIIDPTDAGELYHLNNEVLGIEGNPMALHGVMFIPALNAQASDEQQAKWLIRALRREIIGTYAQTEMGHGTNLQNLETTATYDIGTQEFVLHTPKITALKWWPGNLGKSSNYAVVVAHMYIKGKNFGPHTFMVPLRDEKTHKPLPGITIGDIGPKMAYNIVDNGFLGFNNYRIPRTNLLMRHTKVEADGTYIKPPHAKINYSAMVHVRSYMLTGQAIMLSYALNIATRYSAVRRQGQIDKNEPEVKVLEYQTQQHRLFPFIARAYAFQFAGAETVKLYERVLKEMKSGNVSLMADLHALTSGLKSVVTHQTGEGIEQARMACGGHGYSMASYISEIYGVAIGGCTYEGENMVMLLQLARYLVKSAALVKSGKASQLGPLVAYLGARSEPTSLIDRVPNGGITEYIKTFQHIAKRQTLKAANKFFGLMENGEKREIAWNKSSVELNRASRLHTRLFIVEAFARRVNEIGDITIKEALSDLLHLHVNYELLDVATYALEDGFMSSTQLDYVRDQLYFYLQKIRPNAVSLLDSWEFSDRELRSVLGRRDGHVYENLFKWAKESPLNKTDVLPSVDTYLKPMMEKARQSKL

[2] = tested on: ACOX-1.1(H396G); assay: Enzyme-coupled kinetic assay, ACOX-1.1; settings: 10 μM FAD, various ATP
In short: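 Coupled H2O2 assay on a plate reader using the mutant enzyme (250 nM final). […] Peroxide was coupled through 4-aminoantipyrine (0.82 mM final), phenol (10.6 mM final) and peroxidase, read at 500 nm. Substrate was 25 µM lauroyl-CoA in 50 mM Tris-HCl pH 7.5, 150 mM NaCl, 10 mM MgCl2. Initial rate was taken over a 30 s window at 25–26 °C.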

[3] = target: T2, ACOX-1.1(R343Q) (Caenorhabditis elegans, UniProt O62140, R343Q); assay: Enzyme-coupled kinetic assay, ACOX-1.1; settings: varying ATP
T2 sequence (O62140 1-674 R343Q): T1 sequence (O62140 1-674) with R343Q

[4] = target: T3, ACOX-1.1(N437A) (Caenorhabditis elegans, UniProt O62140, N437A); assay: Enzyme-coupled kinetic assay, ACOX-1.1
T3 sequence (O62140 1-674 N437A): T1 sequence (O62140 1-674) with N437A

Compound: Nc1ncnc2c1ncn2[C@@H]1O[C@H](COP(=O)(O)OP(=O)(O)OP(=O)(O)O)[C@@H](O)[C@H]1O [ATP]
- pEC50 [1]: 3.60
- response of enzyme activity to ATP [2]: do not respond to ATP
- influence of ATP on the activity of the enzyme [3]: no influence on the activity of the enzyme
- response of enzyme activity to ATP [4]: did not respond to ATP
